In ChEMBL document CHEMBL1148136, “Induction of quinone reductase by withanolides” (J Nat Prod, 2002):
Activity calls are given as the source filed them. No cut-off for these calls is given here.

How the values were obtained:
[1] = Growth inhibition of mouse Hepa-1c1c7 cells by crystal violet staining; assay type: cell-based; conditions: Mus musculus, Hepa-1c1c7
Summary of the method: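 Hepa 1c1c7 cells seeded at 4000 cells/mL and grown 24 h at 37 °C, then medium changed. Compounds added in 10% DMSO, serially diluted over 0.15-20 µg/mL, and exposed 48 h. Viability read by crystal violet staining at 595 nm. IC50 taken as the half-maximal inhibitory concentration of cell viability.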

[2] = Chemoprevention index, ratio of IC50 for mouse Hepa-1c1c7 cells to drug level required to double specific quinone reductase activity in mouse Hepa-1c1c7 cells; assay type: functional
Summary of the method: (§1)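 Hepa 1c1c7 cells seeded at 4000 cells/mL, grown 24 h at 37 °C under CO2, then medium changed. Compounds added in 10% DMSO, serially diluted over 0.15-20 µg/mL, and incubated a further 48 h. QR measured as NADPH-dependent, menadiol-mediated MTT reduction to formazan. Protein by crystal violet at 595 nm in duplicate plates. Specific activity expressed relative to solvent control. CD = concentration giving 2-fold activity, CQ = 4-fold. CI = IC50/CD or IC50/CQ.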

[3] = Chemoprevention index, ratio of IC50 for mouse Hepa-1c1c7 cells to drug level required to induce 4-fold increase in quinone reductase activity in mouse Hepa-1c1c7 cells; assay type: functional; summary of the method: as §1
Mus musculus [4] = assay: Induction of quinone reductase activity in BALB/c mouse liver at 2.5 mg/0.2 ml/day administered intragastrically for 3 consecutive day; assay type: functional, organism-based
Summary of the method: (§2)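 BALB/c mice, n = 3, dosed intragastrically for 3 consecutive days at 2.5 mg per mouse per day in 0.2 mL sesame oil. Quinone reductase activity was then assessed in liver, lung, colon, stomach and mammary gland tissue, and the change in activity is reported for each organ.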

Mus musculus [5] = assay: Induction of quinone reductase activity in BALB/c mouse colon at 2.5 mg/0.2 ml/day administered intragastrically for 3 consecutive day; assay type: functional, organism-based; summary of the method: as §2
Mus musculus [6] = assay: Induction of quinone reductase activity in BALB/c mouse lung at 2.5 mg/0.2 ml/day administered intragastrically for 3 consecutive day; assay type: functional, organism-based; summary of the method: as §2
Mus musculus [7] = assay: Induction of quinone reductase activity in BALB/c mouse stomach at 2.5 mg/0.2 ml/day administered intragastrically for 3 consecutive day; assay type: functional, organism-based; summary of the method: as §2
Mus musculus [8] = assay: Induction of quinone reductase activity in BALB/c mouse mammary gland at 2.5 mg/0.2 ml/day administered intragastrically for 3 consecutive day; assay type: functional, organism-based; summary of the method: as §2

Row | SMILES | IC50 [1] | Ratio [2] | Ratio [3] | Activity (Mus musculus [4]) | Activity (Mus musculus [5]) | Activity (Mus musculus [6]) | Activity (Mus musculus [7]) | Activity (Mus musculus [8])
1 | CC1=C(CO)C(=O)O[C@@H]([C@@H](C)[C@H]2CC[C@H]3[C@@H]4C[C@@H](O)C5=CC=CC(=O)[C@]5(C)[C@H]4CC[C@]23C)C1 [JABOROSALACTONE B] | 38.5 µM | 11.1 | 26.9 |  |  |  |  | 
2 | CC1=C(C)[C@]2(OC1=O)[C@H](O)[C@@H](C)[C@]1(O)CC[C@H]3[C@@H]4CC=C5CC=CC(=O)[C@]5(C)[C@H]4C[C@@]2(O)[C@@]31C [JABOROSALACTONE P] | > 42.7 µM | >57 |  | inactive | inactive | inactive | inactive | inactive
3 | C[C@@H](c1ccc2c(c1)CC[C@H]1[C@H]2[C@@H]2O[C@@H]2[C@@]2(O)CC=CC(=O)[C@]12C)C1C[C@]2(C)O[C@]2(C)[C@H](O)O1 (some centres undefined) [NICANDRENONE] | 42.9 µM | 4.1 | 1.1 |  |  |  |  | 
4 | CC1=C(C)[C@H]([C@H]2O[C@@]3(O)C[C@H]4[C@@H](C[C@H]5O[C@]56CC=CC(=O)[C@]46C)[C@@H]4CC[C@@](O)([C@@H]2C)[C@]43C)OC1=O [TRECHONOLIDE A] | 7.74 µM | 28.7 | 6.1 |  |  |  |  | 
5 | C[C@H]1C[C@H]([C@](C)(O)[C@H]2[C@@H](O)C[C@H]3[C@@H]4C[C@H]5O[C@]56[C@@H](O)C=CC(=O)[C@]6(C)[C@H]4CC[C@]23C)OC(=O)[C@@H]1C [WITHAPHYSACARPIN] | 4.8 µM | 11.1 | 2.5 |  |  |  |  | 
